Experimental data taken from ChEMBL document CHEMBL1123783, “Synthesis and anticonvulsant activity of analogues of 4-amino-N-(1-phenylethyl)benzamide” (J Med Chem, 1987).
“And” between values parts separate entries of the source, which are not always exact repeats. Equal values may be shown once.

Assays:
Mus musculus [1] = organism: Mus musculus; test: Compound was evaluated for anticonvulsant activity against maximal electroshock seizures; assay type: functional
Summary of the method: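 Male Carworth Farms number-one mice received the compound ip in 30% polyethylene glycol 400 before maximal electroshock testing, at several dose levels. The median effective dose (ED50) was obtained by the graphical method.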

Mus musculus [2] = test: Compound was evaluated for toxicity by rotarod assay method after 4 hr; C indicates no activity at 300 mg/kg.; assay type: organism-based; parameters: dose 300 mg/kg; conditions: in vivo
Summary of the method: (§1)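 Male Carworth Farms number-one mice received test compound intraperitoneally in 30% polyethylene glycol 400 at 30, 100 and 300 mg/kg, with 600 mg/kg in some cases. Neurological deficit was read at 30 min or 4 h after dosing on a 1-in.-diameter knurled plastic rod turning at 6 rpm. Toxicity was scored as failure to stay on the rod for 1 min.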

Mus musculus [3] = test: Compound was evaluated for toxicity by rotarod assay method after 30 minutes; C indicates no activity at 300 mg/kg.; assay type: organism-based; parameters: dose 300 mg/kg; conditions: in vivo, 0.5 h; summary of the method: as §1
Mus musculus [4] = test: Compound was evaluated for anticonvulsant activity against subcutaneous pentylenetetrazole-induced convulsions after 30 minutes; C indicates no activity at 300 mg/kg.; assay type: functional, organism-based; parameters: dose 300 mg/kg
Summary of the method: (§2)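 Male Carworth Farms number-one mice were dosed ip in 30% PEG 400, at 30, 100 or 300 mg/kg (sometimes 600 mg/kg). Pentylenetetrazole, 85 mg/kg as a 0.5% solution, was injected subcutaneously in the posterior midline. Protection meant no episode of clonic spasms lasting at least 5 s during a 30-min observation period.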

Mus musculus [5] = test: Compound was evaluated for anticonvulsant activity against subcutaneous pentylenetetrazole-induced convulsions after 4 hr; C indicates no activity at 300 mg/kg.; assay type: functional, organism-based; parameters: dose 300 mg/kg; summary of the method: as §2
Mus musculus [6] = test: Compound was evaluated for anticonvulsant activity against maximal electric shock (MES) induced convulsions after 30 minutes; C indicates no activity at 300 mg/kg.; assay type: functional, organism-based; parameters: dose 300 mg/kg
Mus musculus [7] = test: Compound was evaluated for anticonvulsant activity against maximal electric shock (MES) induced convulsions after 4 hr at a dose of 300 mg/kg; assay type: functional
Mus musculus [8] = test: Compound was evaluated for toxicity by rotarod assay method after 30 minutes at a dose of 600 mg/kg; assay type: organism-based; parameters: dose 600 mg/kg; conditions: in vivo, 0.5 h; summary of the method: as §1
Mus musculus [9] = test: Compound was evaluated for anticonvulsant activity against maximal electric shock (MES) induced convulsions after 30 minutes at a dose of 300 mg/kg; assay type: functional
Mus musculus [10] = test: Compound was evaluated for anticonvulsant activity against maximal electric shock (MES) induced convulsions after 4 hr; E indicates no activity at 30 mg/kg.; assay type: functional, organism-based; parameters: dose 30 mg/kg
Mus musculus [11] = test: Compound was evaluated for anticonvulsant activity against subcutaneous pentylenetetrazole-induced convulsions after 30 minutes; E indicates no activity at 30 mg/kg.; assay type: functional, organism-based; parameters: dose 30 mg/kg; summary of the method: as §2
Mus musculus [12] = test: Compound was evaluated for toxicity by rotarod assay method after 4 hr; E indicates no activity at 30 mg/kg.; assay type: organism-based; parameters: dose 30 mg/kg; conditions: in vivo; summary of the method: as §1
Mus musculus [13] = test: Compound was evaluated for anticonvulsant activity against subcutaneous pentylenetetrazole-induced convulsions after 4 hr; E indicates no activity at 30 mg/kg.; assay type: functional, organism-based; parameters: dose 30 mg/kg; summary of the method: as §2
Mus musculus [14] = test: Compound was evaluated for anticonvulsant activity against subcutaneous pentylenetetrazole-induced convulsions after 4 hr; C is inactive at 300 mg/kg.; assay type: functional, organism-based; parameters: dose 300 mg/kg; summary of the method: as §2
Mus musculus [15] = test: Compound was evaluated for toxicity by rotarod assay method after 4 hr; C is inactive at 300 mg/kg.; assay type: organism-based; parameters: dose 300 mg/kg; conditions: in vivo; summary of the method: as §1
Mus musculus [16] = test: Compound was evaluated for toxicity by rotarod assay method after 30 minutes;C is inactive at 300 mg/kg.; assay type: organism-based; parameters: dose 300 mg/kg; conditions: in vivo, 0.5 h; summary of the method: as §1
Mus musculus [17] = test: Compound was evaluated for anticonvulsant activity against subcutaneous pentylenetetrazole-induced convulsions after 30 minutes;C is inactive at 300 mg/kg.; assay type: functional, organism-based; parameters: dose 300 mg/kg; summary of the method: as §2
Mus musculus [18] = test: Compound was evaluated for anticonvulsant activity against maximal electric shock (MES) induced convulsions after 30 minutes;C is inactive at 300 mg/kg.; assay type: functional, organism-based; parameters: dose 300 mg/kg
Mus musculus [19] = test: Compound was evaluated for anticonvulsant activity against maximal electric shock (MES) induced convulsions after 4 hr; C is inactive at 300 mg/kg.; assay type: functional, organism-based; parameters: dose 300 mg/kg
[20] = Lethal dose was evaluated in mice; assay type: toxicity, organism-based; conditions: mouse, in vivo
Mus musculus [21] = organism: Mus musculus; test: Hypnotic dose was evaluated in mice; assay type: functional
[22] = Protective index is the ratio of TD50 to ED50; assay type: ADME
Summary of the method: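 Protective index was calculated as rotorod TD50 divided by anti-MES ED50. Both were graphical median doses from ip dosing in 30% PEG 400 in male Carworth Farms mice.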

For `CN(C)c1ccc(C(=O)NCc2ccccc2)cc1`, which ED50 (Mus musculus [1]) is on record?
Its ED50 is 233 mg/kg.

What about the Toxicity (Mus musculus [2]) of the same molecule?
Its Toxicity is “No activity at 300 mg/kg”.

What about the Toxicity (Mus musculus [3]) of the same molecule?
Its Toxicity is “No activity at 300 mg/kg”.

What about the Activity (Mus musculus [4]) of the same molecule?
The Activity was “No activity at 300 mg/kg”.

What about the Activity (Mus musculus [5]) of the same molecule?
Its Activity is “No activity at 300 mg/kg”.

And the Activity (Mus musculus [6])?
Its Activity is “No activity at 300 mg/kg”.

And the Activity (Mus musculus [7])?
Its Activity is 2.

For `CC(NCc1ccccc1N)c1ccccc1` (configuration not stated), which Toxicity (Mus musculus [8]) is on record?
The Toxicity was 1.

What about the Activity (Mus musculus [9]) of the same molecule?
The Activity was 2.

And the Activity (Mus musculus [10])?
The Activity was “No activity at 30 mg/kg”.

And the Activity (Mus musculus [11])?
The Activity was “No activity at 30 mg/kg”.

What about the Toxicity (Mus musculus [12]) of the same molecule?
Its Toxicity is “No activity at 30 mg/kg”.

And the Activity (Mus musculus [13])?
Its Activity is “No activity at 30 mg/kg”.

Which results are given for `CC(NC(=O)c1ccccc1)c1ccccc1` (configuration not stated)?
Activity (Mus musculus [14]): No activity at 300 mg/kg; Toxicity (Mus musculus [15]): No activity at 300 mg/kg; Toxicity (Mus musculus [16]): No activity at 300 mg/kg; Activity (Mus musculus [17]): No activity at 300 mg/kg; Activity (Mus musculus [18]): No activity at 300 mg/kg; Activity (Mus musculus [19]): No activity at 300 mg/kg

Which LD50 [20] does the source give for `CC(NC(=O)c1ccc(N)cc1)c1ccccc1` (configuration not stated) here?
The LD50 was 718 mg/kg.

And the HD50 (Mus musculus [21])?
The HD50 was 461.76 mg/kg.

And the Protective index [22]?
The Protective index was 9.5 and 4.1.
